# Assay results from ChEMBL document CHEMBL1921722, “In vitro and in vivo evaluation of select kahalalide F analogs with antitumor and antifungal activities” (Bioorg Med Chem, 2011).
# Key:
# A498 [1] = assay: Cytotoxicity against human A498 cells by sulforhodamine B assay; type: functional; conditions: for TGI: read-out: pTGI (converted)
# Method in brief: (§1)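 Run at NCI in the DTP 60-cell-line human tumor panel by standard procedure. Compounds were first screened at a single concentration, then tested at five tenfold-spaced concentrations. GI50 is the concentration reducing treated-cell growth to half that of untreated controls; TGI is the concentration completely halting growth.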
# UO-31 = assay: Cytotoxicity against human UO31 cells by sulforhodamine B assay; type: functional; conditions: for TGI: read-out: pTGI (converted)
# Method in brief: (§2)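 NCI Developmental Therapeutics Program 60-cell-line human tumor panel screen, run at NCI. A single-concentration pre-screen was followed by a five-concentration dose-response in 10-fold steps. GI50 is the concentration that reduces growth of treated cells to half that of untreated control cells. TGI is the concentration that completely halts growth.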
# SK-MEL-28 = assay: Cytotoxicity against human SK-MEL-28 cells assessed as cell growth at 8 nM by sulforhodamine B assay relative to control; type: functional; conditions: read-out: Activity
# HCT-15 = assay: Cytotoxicity against human HCT15 cells assessed as cell growth at 8 nM by sulforhodamine B assay relative to control; type: functional; conditions: read-out: Activity
# HCC 2998 = assay: Cytotoxicity against human HCC2998 cells assessed as cell growth at 8 nM by sulforhodamine B assay relative to control; type: functional; conditions: read-out: Activity
# NCI-H522 = assay: Cytotoxicity against human NCI-H522 cells assessed as cell growth at 8 nM by sulforhodamine B assay relative to control; type: functional; conditions: read-out: Activity
# COLO 205 [2] = assay: Cytotoxicity against human COLO205 cells assessed as cell growth at 8 nM by sulforhodamine B assay relative to control; type: functional; conditions: read-out: Activity; method in brief: as §1
# Mus musculus = assay: Acute toxicity in athymic nude mouse assessed as mortality at 400 mg/kg, […] after 19 days; type: organism-based; set-up: dose 400 mg/kg, route intraperitoneal; conditions: in vivo, ip, 456 h
# HOP-92 [3] = assay: Cytotoxicity against human HOP92 cells assessed as cell growth at 8 nM by sulforhodamine B assay relative to control; type: functional; conditions: read-out: Activity
# OVCAR-4 = assay: Cytotoxicity against human OVCAR4 cells assessed as cell growth at 8 nM by sulforhodamine B assay relative to control; type: functional; conditions: read-out: Activity
# 786-0 [4] = assay: Cytotoxicity against human 786-0 cells assessed as cell growth at 8 nM by sulforhodamine B assay relative to control; type: functional; conditions: read-out: Activity; method in brief: as §1
# DU-145 = assay: Cytotoxicity against human DU145 cells assessed as cell growth at 8 nM by sulforhodamine B assay relative to control; type: functional; conditions: read-out: Activity; method in brief: as §1
# NCI/ADR-RES = assay: Cytotoxicity against human NCI/ADR-RES cells assessed as cell growth at 8 nM by sulforhodamine B assay relative to control; type: functional; conditions: read-out: Activity
# MDA-MB-231 [5] = assay: Cytotoxicity against human MDA-MB-231 cells assessed as cell growth at 8 nM by sulforhodamine B assay relative to control; type: functional; conditions: read-out: Activity
# HOP-92 [6] = assay: Cytotoxicity against human HOP92 cells assessed as cell growth at 80 nM by sulforhodamine B assay relative to control; type: functional; conditions: read-out: Activity
# U-251 = assay: Cytotoxicity against human U251 cells assessed as cell growth at 80 nM by sulforhodamine B assay relative to control; type: functional; conditions: read-out: Activity
# Malme-3M [7] = assay: Cytotoxicity against human MALME-3M cells assessed as cell growth at 80 nM by sulforhodamine B assay relative to control; type: functional; conditions: read-out: Activity
# OVCAR-8 = assay: Cytotoxicity against human OVCAR8 cells assessed as cell growth at 80 nM by sulforhodamine B assay relative to control; type: functional; conditions: read-out: Activity
# A549 = assay: Cytotoxicity against human A549 cells assessed as cell growth at 800 nM by sulforhodamine B assay relative to control; type: functional; conditions: read-out: Activity; method in brief: as §1
# COLO 205 [8] = assay: Cytotoxicity against human COLO205 cells assessed as cell growth at 800 nM by sulforhodamine B assay relative to control; type: functional; conditions: read-out: Activity; method in brief: as §1
# SF-268 = assay: Cytotoxicity against human SF268 cells assessed as cell growth at 800 nM by sulforhodamine B assay relative to control; type: functional; conditions: read-out: Activity
# OVCAR-5 = assay: Cytotoxicity against human OVCAR5 cells assessed as cell growth at 800 nM by sulforhodamine B assay relative to control; type: functional; conditions: read-out: Activity
# SN12C [9] = assay: Cytotoxicity against human SN12C cells assessed as cell growth at 800 nM by sulforhodamine B assay relative to control; type: functional; conditions: read-out: Activity
# NCI-H460 = assay: Cytotoxicity against human NCI-H460 cells assessed as cell growth at 8 uM by sulforhodamine B assay relative to control; type: functional; conditions: read-out: Activity
# KM12 = assay: Cytotoxicity against human KM12 cells assessed as cell growth at 8 uM by sulforhodamine B assay relative to control; type: functional; conditions: read-out: Activity
# SNB-75 = assay: Cytotoxicity against human SNB75 cells assessed as cell growth at 8 uM by sulforhodamine B assay relative to control; type: functional; conditions: read-out: Activity
# 786-0 [10] = assay: Cytotoxicity against human 786-0 cells assessed as cell growth at 8 uM by sulforhodamine B assay relative to control; type: functional; conditions: read-out: Activity; method in brief: as §1
# MDA-MB-231 [11] = assay: Cytotoxicity against human MDA-MB-231 cells assessed as cell growth at 8 uM by sulforhodamine B assay relative to control; type: functional; conditions: read-out: Activity
# RPMI-8226 = assay: Cytotoxicity against human RPMI8226 cells assessed as cell growth at 80 uM by sulforhodamine B assay relative to control; type: functional; conditions: read-out: Activity
# NCI-H322M = assay: Cytotoxicity against human NCI-H322M cells assessed as cell growth at 80 uM by sulforhodamine B assay relative to control; type: functional; conditions: read-out: Activity
# SW-620 = assay: Cytotoxicity against human SW620 cells assessed as cell growth at 80 uM by sulforhodamine B assay relative to control; type: functional; conditions: read-out: Activity
# LOX IMVI = assay: Cytotoxicity against human LOXIMVI cells assessed as cell growth at 80 uM by sulforhodamine B assay relative to control; type: functional; conditions: read-out: Activity
# Malme-3M [12] = assay: Cytotoxicity against human MALME-3M cells assessed as cell growth at 80 uM by sulforhodamine B assay relative to control; type: functional; conditions: read-out: Activity
# SK-MEL-2 = assay: Cytotoxicity against human SK-MEL-2 cells assessed as cell growth at 80 uM by sulforhodamine B assay relative to control; type: functional; conditions: read-out: Activity
# SK-MEL-5 = assay: Cytotoxicity against human SK-MEL-5 cells assessed as cell growth at 80 uM by sulforhodamine B assay relative to control; type: functional; conditions: read-out: Activity
# SK-OV-3 = assay: Cytotoxicity against human SKOV3 cells assessed as cell growth at 80 uM by sulforhodamine B assay relative to control; type: functional; conditions: read-out: Activity
# A498 [13] = assay: Cytotoxicity against human A498 cells assessed as cell growth at 80 uM by sulforhodamine B assay relative to control; type: functional; conditions: read-out: Activity; method in brief: as §1
# SN12C [14] = assay: Cytotoxicity against human SN12C cells assessed as cell growth at 80 uM by sulforhodamine B assay relative to control; type: functional; conditions: read-out: Activity
# SR = assay: Cytotoxicity against human SR cells by sulforhodamine B assay; type: functional; conditions: for TGI: read-out: pTGI (converted); method in brief: as §2
# HCT-116 = assay: Cytotoxicity against human HCT116 cells by sulforhodamine B assay; type: functional; conditions: for TGI: read-out: pTGI (converted)
# Method in brief: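 Run by the NCI Developmental Therapeutics Program on its 60-line human tumour cell panel using the standard procedure. Compounds went through a single-concentration prescreen first, and those active by NCI criteria went on to a five-concentration growth-inhibition test. GI50 is the concentration that cuts growth of treated cells to half that of untreated control cells.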
smiles,measurement,setting,value
C/C=C1\NC(=O)[C@H](Cc2ccccc2)NC(=O)[C@@H](C(C)C)NC(=O)[C@@H]([C@@H](C)CC)NC(=O)[C@H](NC(=O)[C@H](NC(=O)[C@H](CCCNCc2ccc(N3CCOCC3)cc2)NC(=O)[C@H]2CCCN2C(=O)[C@H](NC(=O)[C@@H](NC(=O)[C@@H](NC(=O)[C@H](NC(=O)CCCC(C)C)C(C)C)[C@@H](C)O)C(C)C)C(C)C)[C@@H](C)CC)[C@@H](C)OC(=O)[C@H](C(C)C)NC1=O,GI50,A498 [1],1580 nM
same,LC50,A498 [1],7410 nM
same,TGI,A498 [1],3470 nM
same,GI50,UO-31,1380 nM
same,TGI,UO-31,2690 nM
same,growth at 0.008 µM,SK-MEL-28,87%
same,growth at 0.008 µM,HCT-15,98%
same,growth at 0.008 µM,HCC 2998,97%
same,growth at 0.008 µM,NCI-H522,99%
same,growth at 0.008 µM,COLO 205 [2],103%
same,Activity,Mus musculus,Toxic
same,growth at 0.008 µM,HOP-92 [3],81%
same,growth at 0.008 µM,OVCAR-4,103%
same,growth at 0.008 µM,786-0 [4],103%
same,growth at 0.008 µM,DU-145,99%
same,growth at 0.008 µM,NCI/ADR-RES,104%
same,growth at 0.008 µM,MDA-MB-231 [5],95%
same,growth at 0.08 µM,HOP-92 [6],96%
same,growth at 0.08 µM,U-251,103%
same,growth at 0.08 µM,Malme-3M [7],112%
same,growth at 0.08 µM,OVCAR-8,98%
same,growth at 0.8 µM,A549,-40%
same,growth at 0.8 µM,COLO 205 [8],-52%
same,growth at 0.8 µM,SF-268,90%
same,growth at 0.8 µM,OVCAR-5,64%
same,growth at 0.8 µM,SN12C [9],86%
same,growth at 8 µM,NCI-H460,-24%
same,growth at 8 µM,KM12,-48%
same,growth at 8 µM,SNB-75,-80%
same,growth at 8 µM,786-0 [10],-88%
same,growth at 8 µM,MDA-MB-231 [11],20%
same,growth at 80 µM,RPMI-8226,-29%
same,growth at 80 µM,NCI-H322M,-18%
same,growth at 80 µM,SW-620,-13%
same,growth at 80 µM,LOX IMVI,-59%
same,growth at 80 µM,Malme-3M [12],-23%
same,growth at 80 µM,SK-MEL-2,-32%
same,growth at 80 µM,SK-MEL-5,-56%
same,growth at 80 µM,SK-OV-3,-23%
same,growth at 80 µM,A498 [13],-91%
same,growth at 80 µM,SN12C [14],-17%
same,GI50,SR,3020 nM
same,LC50,SR,> 75900 nM
same,TGI,SR,36300 nM
same,GI50,HCT-116,1550 nM
same,LC50,HCT-116,6030 nM
same,TGI,HCT-116,3090 nM
C/C=C1\NC(=O)[C@H](Cc2ccccc2)NC(=O)[C@@H](C(C)C)NC(=O)[C@@H]([C@@H](C)CC)NC(=O)[C@H](NC(=O)[C@H](NC(=O)[C@H](CCCNCc2ccc(F)c(C)c2)NC(=O)[C@H]2CCCN2C(=O)[C@H](NC(=O)[C@@H](NC(=O)[C@@H](NC(=O)[C@H](NC(=O)CCCC(C)C)C(C)C)[C@@H](C)O)C(C)C)C(C)C)[C@@H](C)CC)[C@@H](C)OC(=O)[C@H](C(C)C)NC1=O,GI50,A498 [1],1320 nM
same,LC50,A498 [1],4470 nM
same,TGI,A498 [1],2450 nM
same,GI50,UO-31,1320 nM
same,TGI,UO-31,2630 nM
same,growth at 0.008 µM,SK-MEL-28,97%
same,growth at 0.008 µM,HCT-15,100%
same,growth at 0.008 µM,HCC 2998,108%
same,growth at 0.008 µM,NCI-H522,104%
same,growth at 0.008 µM,COLO 205 [2],99%
same,Activity,Mus musculus,Toxic
same,growth at 0.008 µM,HOP-92 [3],104%
same,growth at 0.008 µM,OVCAR-4,100%
same,growth at 0.008 µM,786-0 [4],103%
same,growth at 0.008 µM,DU-145,99%
same,growth at 0.008 µM,NCI/ADR-RES,105%
same,growth at 0.008 µM,MDA-MB-231 [5],101%
same,growth at 0.08 µM,HOP-92 [6],105%
same,growth at 0.08 µM,U-251,100%
same,growth at 0.08 µM,Malme-3M [7],118%
same,growth at 0.08 µM,OVCAR-8,103%
same,growth at 0.8 µM,A549,-40%
same,growth at 0.8 µM,COLO 205 [8],-66%
same,growth at 0.8 µM,SF-268,63%
same,growth at 0.8 µM,OVCAR-5,55%
same,growth at 0.8 µM,SN12C [9],87%
same,growth at 8 µM,NCI-H460,-71%
same,growth at 8 µM,KM12,-85%
same,growth at 8 µM,SNB-75,-73%
same,growth at 8 µM,786-0 [10],-99%
same,growth at 8 µM,MDA-MB-231 [11],-55%
same,growth at 80 µM,RPMI-8226,-21%
same,growth at 80 µM,NCI-H322M,-94%
same,growth at 80 µM,SW-620,-80%
same,growth at 80 µM,LOX IMVI,-92%
same,growth at 80 µM,Malme-3M [12],12%
same,growth at 80 µM,SK-MEL-2,-21%
same,growth at 80 µM,SK-MEL-5,-100%
same,growth at 80 µM,SK-OV-3,-75%
same,growth at 80 µM,A498 [13],-100%
same,growth at 80 µM,SN12C [14],-96%
same,GI50,SR,1580 nM
same,LC50,SR,> 75900 nM
same,TGI,SR,3470 nM
same,GI50,HCT-116,1380 nM
same,LC50,HCT-116,4270 nM
same,TGI,HCT-116,2450 nM
